Source: ChEMBL document CHEMBL1811825, “Synthesis and antiviral evaluation of 9-(S)-[3-alkoxy-2-(phosphonomethoxy)propyl]nucleoside alkoxyalkyl esters: inhibitors of hepatitis C virus and HIV-1 replication” (Bioorg Med Chem, 2011)

What was measured:
Hepatitis C virus [1] = assay: Antiviral activity against Hepatitis C virus genotype 1b infected in human Huh-7.5.1 cells after 48 to 72 hrs by luciferase reporter assay; assay type: functional, organism-based, Hepacivirus hominis
Hepatitis C virus [2] = assay: Antiviral activity against HCV JFH-1 infected in human Huh-7.5.1 cells after 48 to 72 hrs by luciferase reporter assay; assay type: functional, organism-based, Hepacivirus hominis; conditions: JFH-1, Huh-7.5.1
[3] = Cytotoxicity against human Huh7.5.1 cells by fluorescent cell viability assay; assay type: cell-based, Huh-7
[4] = test system: Human immunodeficiency virus 1; assay: Antiviral activity against HIV-1 LAI infected in human MT2 cells assessed as p24 antigen production after 4 days by ELISA; assay type: functional, organism-based; conditions: Human immunodeficiency virus 1, LAI, MT2, 96 h
How it was run: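 MT-2 cells in RPMI 1640 with 10% FBS, 10 mM HEPES, penicillin/streptomycin, inoculated with HIV-1 LAI at MOI 0.001 TCID50/cell; threefold serial drug dilutions, three wells each.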

MT2 = assay: Cytotoxicity against human MT2 cells after 72 hrs by propidium iodide staining-based flow cytometry; assay type: cell-based; conditions: mt2, 72 h
Human alphaherpesvirus 1 = assay: Antiviral activity against Human herpesvirus 1 infected in human HFF cells after 3 days by Plaque reduction assay; assay type: functional, organism-based; conditions: Human alphaherpesvirus 1, HFF, 72 h
[5] = Selectivity index, ratio of CC50 for human Huh7.5.1 cells to EC50 for HCV genotype1b in human Huh-7.5.1 cells; assay type: functional, Huh-7
[6] = Selectivity index, ratio of CC50 for human MT2 cells to EC50 for HIV-1 LAI infected in human MT2 cells; assay type: toxicity, cell-based; conditions: read-out: Ratio CC50/EC50
[7] = Selectivity index, ratio of CC50 for human Huh7.5.1 cells to EC50 for HCV JFH-1 in human Huh-7.5.1 cells; assay type: functional, Huh-7
Human betaherpesvirus 5 = assay: Antiviral activity against Human cytomegalovirus infected in human HFF cells after 8 days by Plaque reduction assay; assay type: functional, organism-based; conditions: Human betaherpesvirus 5, HFF, 192 h
Vaccinia virus = assay: Antiviral activity against Vaccinia virus infected in human HFF cells after 3 days by Plaque reduction assay; assay type: functional, organism-based; conditions: Orthopoxvirus vaccinia, 72 h
Cowpox virus = assay: Antiviral activity against Cowpox virus infected in human HFF cells after 3 days by Plaque reduction assay; assay type: functional, organism-based; conditions: 72 h

SMILES	EC50 (Hepatitis C virus [1])	EC50 (Hepatitis C virus [2])	CC50 ([3]; huh-7)	EC50 [4]	CC50 (MT2)	CC50 ([3]; Huh7.5.1 cells)	EC50 (Human alphaherpesvirus 1)	Ratio CC50/EC50 [5]	selectivity ratio [6]	Ratio CC50/EC50 [7]	EC50 (Human betaherpesvirus 5)	EC50 (Vaccinia virus)	EC50 (Cowpox virus)
CCCCCCCCCCCCCCCCOCCCOP(=O)(O)CO[C@H](COC)Cn1cnc2c(N)nc(N)nc21	21.3 µM	23.6 µM	91.5 µM	4600 nM	22.7 µM	–	–	–	–	–	–	–	–
CCCCCCCCCCCCCCCCOCCCOP(=O)(O)CO[C@H](COC)Cn1cnc2c(OC)ncnc21	8.9 µM	12.5 µM	–	> 10000 nM	22 µM	> 150 µM	–	–	–	–	–	–	–
CCCCCCCCCCCCCCCCCCOCCOP(=O)(O)CO[C@H](CO)Cn1cnc2c(N)ncnc21	1.55 µM	1.65 µM	35.6 µM	0.1 nM	0.033 µM	–	< 0.0001 µM	–	–	–	–	–	–
CCCCCCCCCCCCCCCCCCOCCOP(=O)(O)CO[C@@H](COC)Cn1cnc2c(N)ncnc21	4.65 µM	5.33 µM	–	4800 nM	–	> 150 µM	–	–	–	–	–	–	–
CCCCCCCCCCCCCCCCCCOCCOP(=O)([O-])CO[C@@H](COC)Cn1cnc2c(=O)[nH]c(N)nc21.[Na+]	12.6 µM	12.4 µM	–	< 0.01 nM	44 µM	> 150 µM	–	>11.9	> 4.4e+06	>12.1	–	–	–
CCCCCCCCCCCCCCCCOCCCOP(=O)(O)CO[C@H](COC)Cn1cnc2c(OC)nc(N)nc21	18.1 µM	17.4 µM	–	> 10000 nM	34.3 µM	> 150 µM	–	–	–	–	–	–	–
CCCCCCCCCCCCCCCCOCCCOP(=O)([O-])COC(COCC)Cn1cnc2c(N)nc(N)nc21.[Na+] (racemic)	18.2 µM	19.5 µM	–	> 10000 nM	30.7 µM	> 150 µM	–	>8.2	–	>7.69	–	–	–
CCCCCCCCCCCCCCCCOCCCOP(=O)(O)CO[C@H](COC)Cn1cnc2c(=O)[nH]c(N)nc21	22 µM	24.8 µM	–	2030 nM	29.3 µM	> 150 µM	–	–	–	–	–	–	–
CCCCCCCCCCCCCCCCOCCCOP(=O)(O)CO[C@H](COC)Cn1cnc2c(N)ncnc21	2.36 µM	4.64 µM	–	200 nM	32 µM	> 150 µM	–	–	–	–	–	–	–
CCCCCCCCCCCCCCCCCCOCCOP(=O)(O)CO[C@@H](COC)Cn1cnc2c(N)nc(N)nc21	25.6 µM	25.8 µM	–	40 nM	19.7 µM	> 150 µM	–	–	–	–	–	–	–
CCCCCCCCCCCCCCCCOCCCOP(=O)(O)COC(COC(C)C)Cn1cnc2c(N)ncnc21 (racemic)	51.2 µM	98.8 µM	100 µM	> 10000 nM	30.3 µM	–	–	–	–	–	–	–	–
CCCCCCCCCCCCCCCCOCCCOP(=O)(O)COC(COCC)Cn1cnc2c(N)ncnc21 (racemic)	7.59 µM	8.87 µM	99 µM	> 10000 nM	23.6 µM	–	–	–	–	–	–	–	–
CCCCCCCCCCCCCCCCCCOCCOP(=O)(O)CO[C@H](COC)Cn1cnc2c(N)ncnc21	1.43 µM	2.38 µM	–	30 nM	–	> 150 µM	45.7 µM	–	–	–	1.55 µM	18.3 µM	> 20 µM
CCCCCCCCCCCCCCCCCCOCCOP(=O)([O-])CO[C@H](COC)Cn1cnc2c(=O)[nH]c(N)nc21.[Na+]	8.26 µM	10.7 µM	–	200 nM	25 µM	> 150 µM	–	>18.2	125	>14	–	–	–
CCCCCCCCCCCCCCCCCCOCCOP(=O)(O)CO[C@H](COC)Cn1cnc2c(N)nc(N)nc21	20.1 µM	21.4 µM	99 µM	230 nM	18 µM	–	–	–	–	–	–	–	–
CCCCCCCCCCCCCCCCOCCCOP(=O)([O-])COC(COCC)Cn1cnc2c(=O)[nH]c(N)nc21.[Na+] (racemic)	25.5 µM	13.2 µM	–	> 10000 nM	14.9 µM	> 150 µM	–	>5.88	–	>11.4	–	–	–
CCCCCCCCCCCCCCCCCCOCCOP(=O)(O)CO[C@H](COC)Cn1ccc(N)nc1=O	> 150 µM	> 150 µM	–	12700 nM	60.7 µM	> 150 µM	–	–	4.8	–	–	–	–
